Results reported in ChEMBL document CHEMBL3124806, “Imidazopyridine-fused [1,3]-diazepinones: synthesis and antiproliferative activity” (Eur J Med Chem, 2014).

Assays:
Assay type in all cases: functional
NCI-H226 = assay: Cytotoxicity against human NCI-H226 cells assessed as cell growth at 10 uM after 48 hrs by SRB assay relative to untreated control; details: NCI-H226, 48 h, read-out: Activity
Outline: (§1)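 NCI-60 one-dose screen: each agent added at 10 µM, cultures incubated 48 h. Endpoint by sulforhodamine B protein-binding dye read spectrophotometrically; growth expressed as percent of untreated control cells.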

HOP-62 = assay: Cytotoxicity against human HOP62 cells assessed as cell growth at 10 uM after 48 hrs by SRB assay relative to untreated control; details: HOP-62, 48 h, read-out: Activity
Outline: (§2)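 NCI-60 panel screen at a single concentration of 10 μM with 48 h incubation. Cell density measured by sulforhodamine B protein-binding dye and read spectrophotometrically. Growth expressed as percent of untreated control cells.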

SW-620 = assay: Cytotoxicity against human SW620 cells assessed as cell growth at 10 uM after 48 hrs by SRB assay relative to untreated control; details: SW-620, 48 h, read-out: Activity
Outline: (§3)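 NCI-60 single-dose screen. Compounds were added to the cultures at 10 μM and incubated for 48 h. The end point was sulforhodamine B protein staining read spectrophotometrically. Growth is reported as percent of untreated control cells.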

SR = assay: Cytotoxicity against human SR cells assessed as cell growth at 10 uM after 48 hrs by SRB assay relative to untreated control; details: read-out: Activity; outline: as §3
NCI-H460 = assay: Cytotoxicity against human NCI-H460 cells assessed as cell growth at 10 uM after 48 hrs by SRB assay relative to untreated control; details: NCI-H460, 48 h, read-out: Activity; outline: as §1
[1] = Cytotoxicity against human UACC257 cells assessed as cell growth at 10 uM after 48 hrs by SRB assay relative to untreated control; details: UACC-257, 48 h, read-out: Activity; outline: as §3
[2] = Cytotoxicity against human UO31 cells assessed as cell growth at 10 uM after 48 hrs by SRB assay relative to untreated control; details: UO-31, 48 h, read-out: Activity; outline: as §3
SF-295 = assay: Cytotoxicity against human SF295 cells assessed as cell growth at 10 uM after 48 hrs by SRB assay relative to untreated control; details: SF-295, 48 h, read-out: Activity; outline: as §1
[3] = Cytotoxicity against human OVCAR4 cells assessed as cell growth at 10 uM after 48 hrs by SRB assay relative to untreated control; details: OVCAR-4, 48 h, read-out: Activity; outline: as §1
786-0 = assay: Cytotoxicity against human […] cells assessed as cell growth at 10 uM after 48 hrs by SRB assay relative to untreated control; details: 786-0, 48 h, read-out: Activity; outline: as §2
LOX IMVI = assay: Cytotoxicity against human LOXIMVI cells assessed as cell growth at 10 uM after 48 hrs by SRB assay relative to untreated control; details: read-out: Activity; outline: as §2
SK-MEL-28 = assay: Cytotoxicity against human SK-MEL-28 cells assessed as cell growth at 10 uM after 48 hrs by SRB assay relative to untreated control; details: SK-MEL-28, 48 h, read-out: Activity; outline: as §3
K562 = assay: Cytotoxicity against human K562 cells assessed as cell growth at 10 uM after 48 hrs by SRB assay relative to untreated control; details: K562, 48 h, read-out: Activity; outline: as §2
[4] = Cytotoxicity against human OVCAR5 cells assessed as cell growth at 10 uM after 48 hrs by SRB assay relative to untreated control; details: OVCAR-5, 48 h, read-out: Activity; outline: as §1
PC-3 = assay: Cytotoxicity against human PC3 cells assessed as cell growth at 10 uM after 48 hrs by SRB assay relative to untreated control; details: PC-3, 48 h, read-out: Activity; outline: as §1
MDA-MB-435 = assay: Cytotoxicity against human MDA-MB-435 cells assessed as cell growth at 10 uM after 48 hrs by SRB assay relative to untreated control; details: MDA-MB-435, 48 h, read-out: Activity; outline: as §1
BT-549 = assay: Cytotoxicity against human BT549 cells assessed as cell growth at 10 uM after 48 hrs by SRB assay relative to untreated control; details: BT-549, 48 h, read-out: Activity; outline: as §2
KM12 = assay: Cytotoxicity against human KM12 cells assessed as cell growth at 10 uM after 48 hrs by SRB assay relative to untreated control; details: KM12, 48 h, read-out: Activity; outline: as §2
SN12C = assay: Cytotoxicity against human SN12C cells assessed as cell growth at 10 uM after 48 hrs by SRB assay relative to untreated control; details: read-out: Activity; outline: as §3
HCT-15 = assay: Cytotoxicity against human HCT15 cells assessed as cell growth at 10 uM after 48 hrs by SRB assay relative to untreated control; details: HCT-15, 48 h, read-out: Activity; outline: as §2
M14 = assay: Cytotoxicity against human M14 cells assessed as cell growth at 10 uM after 48 hrs by SRB assay relative to untreated control; details: M14, 48 h, read-out: Activity; outline: as §2
SF-268 = assay: Cytotoxicity against human SF268 cells assessed as cell growth at 10 uM after 48 hrs by SRB assay relative to untreated control; details: SF-268, 48 h, read-out: Activity; outline: as §1
U-251 = assay: Cytotoxicity against human U251 cells assessed as cell growth at 10 uM after 48 hrs by SRB assay relative to untreated control; details: U-251, 48 h, read-out: Activity; outline: as §3
DU-145 = assay: Cytotoxicity against human DU145 cells assessed as cell growth at 10 uM after 48 hrs by SRB assay relative to untreated control; details: DU-145, 48 h, read-out: Activity; outline: as §2
HCC 2998 = assay: Cytotoxicity against human HCC2998 cells assessed as cell growth at 10 uM after 48 hrs by SRB assay relative to untreated control; details: HCC 2998, 48 h, read-out: Activity; outline: as §2
[5] = Cytotoxicity against human NCI-ADR-RES cells assessed as cell growth at 10 uM after 48 hrs by SRB assay relative to untreated control; details: read-out: Activity; outline: as §1
NCI-H522 = assay: Cytotoxicity against human NCI-H522 cells assessed as cell growth at 10 uM after 48 hrs by SRB assay relative to untreated control; details: NCI-H522, 48 h, read-out: Activity; outline: as §1
RXF 393 = assay: Cytotoxicity against human RXF393 cells assessed as cell growth at 10 uM after 48 hrs by SRB assay relative to untreated control; details: RXF 393, 48 h, read-out: Activity; outline: as §1
Malme-3M = assay: Cytotoxicity against human MALME-3M cells assessed as cell growth at 10 uM after 48 hrs by SRB assay relative to untreated control; details: read-out: Activity; outline: as §2
A498 = assay: Cytotoxicity against human A498 cells assessed as cell growth at 10 uM after 48 hrs by SRB assay relative to untreated control; details: A498, 48 h, read-out: Activity; outline: as §2
OVCAR-3 = assay: Cytotoxicity against human OVCAR3 cells assessed as cell growth at 10 uM after 48 hrs by SRB assay relative to untreated control; details: OVCAR-3, 48 h, read-out: Activity; outline: as §1
HOP-92 = assay: Cytotoxicity against human HOP92 cells assessed as cell growth at 10 uM after 48 hrs by SRB assay relative to untreated control; details: HOP-92, 48 h, read-out: Activity; outline: as §2

SMILES	growth at 10 µM (NCI-H226)	growth at 10 µM (HOP-62)	growth at 10 µM (SW-620)	growth at 10 µM (SR)	growth at 10 µM (NCI-H460)	growth at 10 µM [1]	growth at 10 µM [2]	growth at 10 µM (SF-295)	growth at 10 µM [3]	growth at 10 µM (786-0)	growth at 10 µM (LOX IMVI)	growth at 10 µM (SK-MEL-28)	growth at 10 µM (K562)	growth at 10 µM [4]	growth at 10 µM (PC-3)	growth at 10 µM (MDA-MB-435)	growth at 10 µM (BT-549)	growth at 10 µM (KM12)	growth at 10 µM (SN12C)	growth at 10 µM (HCT-15)	also measured
O=C1Nc2nc3ccccn3c2C(=O)[C@H](Cc2ccccc2)N1	104%	97.2%	101%	107%	103%	89.8%	90.2%	105%	111%	99.2%	93.5%	114%	106%	95%	95.2%	96.4%	96.9%	100%	105%	94.6%	growth at 10 µM (M14): 93%; growth at 10 µM (SF-268): 101%; growth at 10 µM (U-251): 93.2%; growth at 10 µM (DU-145): 104%; growth at 10 µM (HCC 2998): 97.5%; growth at 10 µM [5]: 98.7%; growth at 10 µM (NCI-H522): 94%; growth at 10 µM (RXF 393): 105%; growth at 10 µM (Malme-3M): 93.2%; growth at 10 µM (A498): 94%; growth at 10 µM (OVCAR-3): 101%; growth at 10 µM (HOP-92): 86.5%
Cc1ccc(C2=Nc3nc4ccccn4c3C(=O)[C@H](Cc3ccccc3)N2)cc1	88.2%	75.9%	102%	89.7%	103%	91.1%	77%	84%	102%	106%	85.8%	109%	87.9%	99.2%	80.7%	46.8%	88.3%	92.9%	104%	78%	growth at 10 µM (M14): 97.7%; growth at 10 µM (SF-268): 97.4%; growth at 10 µM (U-251): 99.3%; growth at 10 µM (DU-145): 117%; growth at 10 µM (HCC 2998): 106%; growth at 10 µM [5]: 87.1%; growth at 10 µM (NCI-H522): 98.1%; growth at 10 µM (RXF 393): 95.7%; growth at 10 µM (Malme-3M): 99.9%; growth at 10 µM (A498): 101%; growth at 10 µM (OVCAR-3): 99.3%; growth at 10 µM (HOP-92): 88.3%
C[C@H]1NC(c2ccc(Br)cc2)=Nc2nc3ccccn3c2C1=O	85.7%	69.8%	97%	77.7%	101%	101%	51.5%	96.9%	111%	89.1%	92.3%	97.5%	84.8%	98.2%	83.8%	95.4%	75.5%	102%	94.6%	97.1%	growth at 10 µM (M14): 99.2%; growth at 10 µM (SF-268): 99.8%; growth at 10 µM (U-251): 101%; growth at 10 µM (DU-145): 108%; growth at 10 µM (HCC 2998): 112%; growth at 10 µM [5]: 95.7%; growth at 10 µM (NCI-H522): 79.2%; growth at 10 µM (RXF 393): 94.8%; growth at 10 µM (Malme-3M): 101%; growth at 10 µM (A498): 87.6%; growth at 10 µM (OVCAR-3): 95.9%; growth at 10 µM (HOP-92): 66.6%
